From ChEMBL document CHEMBL1123149, “Synthesis and antineoplastic evaluations of 5,8-bis[(aminoalkyl)amino]-1-azaanthracene-9,10-diones” (1985)
In brackets after ≈: the same amount, converted by molar mass. Activity calls are given as the source filed them. No cut-off for these calls is given here.

Assays:
Mus musculus [1] = assay: Activity against L1210 leukemia cells was studied in mice at 100 mg/kg and determined as MST(treated)/MST(control) x100; Inactive; type: functional, organism-based; design: dose 100 mg/kg
L1210 = assay: In vitro growth inhibitory effect against L1210 murine leukemia cells was determined; type: functional; settings: Mus musculus, read-out: ID50 (the source's name)
Summary of the method: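 L1210 cells, 10^5 cells/tube in 4 mL, exposed continuously 96 h to drug added in Me2SO (≤40 μL per culture) at final 0.01, 0.1 and 10 μg/mL, triplicate.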

Mus musculus [2] = assay: Activity against L1210 leukemia cells was studied in mice at 25 mg/kg and determined as MST(treated)/MST(control) x100; type: functional
Mus musculus [3] = assay: Activity against L1210 leukemia cells was studied in mice at 50 mg/kg and determined as MST(treated)/MST(control) x100; type: functional
Mus musculus [4] = assay: Activity against L1210 leukemia cells was studied in mice at 100 mg/kg and determined as MST(treated)/MST(control) x100; Toxic; type: functional, organism-based; design: dose 100 mg/kg
Mus musculus [5] = assay: Activity against L1210 leukemia cells was studied in mice at 30 mg/kg and determined as MST(treated)/MST(control) x100; type: functional
Mus musculus [6] = assay: Activity against L1210 leukemia cells was studied in mice at 15 mg/kg and determined as MST(treated)/MST(control) x100; type: functional

Row | IC50 (L1210) | SMILES | further results
1 | 0.18 µg/mL (≈ 0.746 µM) | O=C1c2cccnc2C(=O)c2c(O)ccc(O)c21 | T/C (Mus musculus [1]): inactive
2 | 0.3 µg/mL (≈ 0.687 µM) | CCN(CC)CCNc1ccc(NCCN(CC)CC)c2c1C(=O)c1ccccc1C2=O | 
3 | 2.4 µg/mL (≈ 5.48 µM) | CCN(CC)CCNc1ccc(NCCN(CC)CC)c2c1C(=O)c1cccnc1C2=O | T/C (Mus musculus [4]): Toxic
4 | 1.7 µg/mL (≈ 4.15 µM) | CN(C)CCCNc1ccc(NCCCN(C)C)c2c1C(=O)c1cccnc1C2=O | 
5 | > 10 µg/mL | CC(=O)NCCNc1ccc(NCCNC(C)=O)c2c1C(=O)c1cccnc1C2=O | 

Row | SMILES | IC50 (L1210) | further results
6 | CN(C)CCNc1ccc(NCCN(C)C)c2c1C(=O)c1cccnc1C2=O | 0.16 µg/mL (≈ 0.419 µM) | T/C (Mus musculus [2]): 120%; T/C (Mus musculus [3]): 130%
7 | CN(C)CCNc1ccc(NCCN(C)C)c2c1C(=O)c1ccccc1C2=O | 0.08 µg/mL (≈ 0.21 µM) | T/C (Mus musculus [5]): 150%; T/C (Mus musculus [6]): 117%
